The subject of data set [1] is TgME49-FLuc tachyzoites. The settings on record: for Culture positive / Plaque positive / Survivors: n=8.
In data set [2] the test system is TgME49-FLuc tachyzoites. Format: in vivo, Toxoplasma gondii. The settings on record: Ifngr1-/- mice, 0.25 mg/ml in drinking water, n=11.
Data set [3] concerns TgME49-EW intact cysts. The data set is described as follows: Intact tissue cyst treatment and plaque outgrowth assay. Format: cell-based, Toxoplasma gondii. In outline: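 Percoll-purified brain tissue cysts (10 per compound) were exposed to 3xEC90 in tubes at 37°C for 4 or 24 h, then washed 3× with PBS. Bradyzoites were freed by acid-pepsin, neutralized, and split into parallel 6-well plates with compound (constant) or without (washout). Plates ran 12−14 days at 37°C, 5% CO2. Plaques were ethanol-fixed, crystal-violet stained, counted by microscopy and normalized to the DMSO control.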

Data set [4] is described as follows: Plasma protein binding. Format: in vitro ADME. The settings on record: CD-1 mouse plasma.
The nature of data set [5]: Pharmacokinetics in mice. The settings on record: 10 mg/kg PO. It is filed as in vivo, CD-1 mice. In outline: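 Fasted male CD-1 mice (3 per group) received a single oral 10 mg/kg dose as a suspension. Blood and brain were sampled at 1, 3 and 8 h. Plasma was obtained by centrifugation and stored below −20 °C. Plasma and brain concentrations were measured by LC−MS/MS. Parameters came from noncompartmental analysis, and brain/plasma ratio is given at the indicated time.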

Data set [6] has as its system MDCK-MDR1. It is filed as in vitro ADME.
The subject of data set [7] is THP-1 cells. Kind of data set: Host cell cytotoxicity, THP-1. It is filed as cell-based, human. In outline:
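THP-1 cells were seeded at 10×10^3/well and differentiated with 10 ng/mL PMA for 24 h before compound addition. Compounds were given as a 10-dose 3-fold series from a 120 μM 2x working solution for 72 h at 37°C, 5% CO2. Viability was read by CellTiter-Glo luminescence.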

Data set [8] is described as follows: Brain homogenate binding. The settings on record: CD-1 mouse brain homogenate. Format: in vitro ADME.
Data set [9] can be described thus: Plasma protein binding. It is filed as in vitro ADME.
For data set [10], the system named is Tg68pBAG1:nLuc,DHFR bradyzoites. The data set is described as follows: In vitro differentiated bradyzoite growth inhibition. Format: cell-based, Toxoplasma gondii. The settings on record: for EC50: Toxoplasma gondii.
Data set [11] can be described thus: Microsomal stability, mouse liver microsomes. Format: in vitro ADME. Background: Liver microsomes are vesicles of endoplasmic reticulum, rich in cytochrome P450 enzymes.
Data set [12] concerns HepG2 cells. Kind of data set: Host cell cytotoxicity, HepG2. Format: cell-based, human.
Data set [13] deals with hERG (Homo sapiens, UniProt Q12809). Kind of data set: hERG inhibition in CHO cell. It is filed as cell-based. The settings on record: read-out: hERG inhibition CHO cell IC50. (Block of hERG is tested as a sign of cardiac risk.)
hERG, sequence (Q12809 whole entry): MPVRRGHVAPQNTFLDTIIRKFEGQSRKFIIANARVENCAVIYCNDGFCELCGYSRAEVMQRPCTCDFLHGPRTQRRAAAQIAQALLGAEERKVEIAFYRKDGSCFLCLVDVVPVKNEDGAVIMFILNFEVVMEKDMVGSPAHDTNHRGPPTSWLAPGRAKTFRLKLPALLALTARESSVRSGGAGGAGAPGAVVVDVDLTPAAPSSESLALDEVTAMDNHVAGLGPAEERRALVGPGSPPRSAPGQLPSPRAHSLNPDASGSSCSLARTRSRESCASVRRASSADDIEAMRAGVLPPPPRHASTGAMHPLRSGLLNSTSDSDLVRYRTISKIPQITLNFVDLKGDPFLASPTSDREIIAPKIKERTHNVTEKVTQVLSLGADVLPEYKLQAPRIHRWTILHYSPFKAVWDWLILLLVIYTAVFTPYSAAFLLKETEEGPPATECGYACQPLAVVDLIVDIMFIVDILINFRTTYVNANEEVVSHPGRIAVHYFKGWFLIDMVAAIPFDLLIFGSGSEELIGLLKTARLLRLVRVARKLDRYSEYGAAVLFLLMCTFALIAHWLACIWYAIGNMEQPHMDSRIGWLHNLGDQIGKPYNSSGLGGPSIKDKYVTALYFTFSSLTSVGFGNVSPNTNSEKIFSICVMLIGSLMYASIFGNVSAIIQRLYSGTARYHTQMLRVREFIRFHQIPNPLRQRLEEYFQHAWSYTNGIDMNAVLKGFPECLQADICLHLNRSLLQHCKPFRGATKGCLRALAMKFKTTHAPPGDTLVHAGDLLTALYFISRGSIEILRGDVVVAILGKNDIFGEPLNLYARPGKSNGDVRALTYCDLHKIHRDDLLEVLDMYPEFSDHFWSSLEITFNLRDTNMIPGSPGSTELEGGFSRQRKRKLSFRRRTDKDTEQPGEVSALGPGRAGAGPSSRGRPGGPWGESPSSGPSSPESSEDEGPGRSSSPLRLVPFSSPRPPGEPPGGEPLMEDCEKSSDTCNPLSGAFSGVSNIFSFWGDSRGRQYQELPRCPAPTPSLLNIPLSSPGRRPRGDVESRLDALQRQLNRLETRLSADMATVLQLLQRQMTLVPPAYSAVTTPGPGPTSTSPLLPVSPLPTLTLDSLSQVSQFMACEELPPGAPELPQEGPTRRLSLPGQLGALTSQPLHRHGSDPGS
For data set [14], the system named is TgME49-Fluc. Kind of data set: Luciferase-based tachyzoite growth inhibition assay. Format: cell-based, Toxoplasma gondii. The settings on record: for EC50: read-out: TgM49 EC50.
The subject of data set [15] is TgRH-PheRS[L497I]-FLuc. Kind of data set: Growth inhibition of PheRS L497I resistant line vs parental line. Format: cell-based, Toxoplasma gondii. The settings on record: EC50 fold resistance, TgL497I vs parental TgRHΔhxgprtΔku80. An outline of the steps:
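Firefly-luciferase tachyzoites were used: the PheRS[L497I] line, made in the parental TgRHΔΔ-FLuc (type I) strain, and the parental line itself. Each well of confluent HFF got 5×10^3 fresh tachyzoites and a 3-fold compound series, at 0.1% DMSO final. After 72 h at 37°C, cells were lysed and luciferase read. […] FR = resistant EC50 / parental EC50.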

Data set [16] concerns TgME49-Fluc. The data set is described as follows: Time dependent tachyzoite inhibition, 4 h washout vs 72 h continuous. It is filed as cell-based, Toxoplasma gondii. The settings on record: vs continuous 72 h.
In data set [17] the test system is TgME49-EW bradyzoites. The data set is described as follows: Ex vivo purified. The settings on record: 3X EC90, 4 h washout vs continual treatment. It is filed as cell-based, Toxoplasma gondii.
Setting [18] is: Experiment 1, 0.25 mg/ml in drinking water.
Setting [19] is: formulation A, na = not detected.
Setting [20] is: Toxoplasma gondii, read-out: TgME49 EC90.

Molecules are shown by their SMILES. Like-named read-outs stand apart in the source and are kept apart here.

In general, CC50 refers to the concentration at which the toxic effect on the cells reaches its halfway point. A word on the IC50: it is the point on the concentration scale where inhibition reaches its midpoint. Usually EC90 stands for the concentration at which the effect reaches the 90% level. For orientation: EC50 means the midpoint of the concentration-response curve.

`Nc1ccc(S(=O)(=O)Nc2ncccn2)cc1` [Sulfadiazine]: in [1] (setting [18]), the weight loss result is given as “little weight loss”, the Culture positive was 6, the Plaque positive stood at 7 and the Survivors was 8. For the same compound, the “mice harboring chronic infection (of 8)” value in data set [1] (Experiment 1, sulfadiazine in drinking water) is 7. Besides, in data set [2], the “survival vs vehicle control” value is reported as “survived significantly longer”.
Consider `COc1ccc(NC(=O)N2CCCCN3[C@H](CN(C)C)[C@H](c4ccc(C#Cc5ccccc5)cc4)[C@@H]3C2)cc1` [BRD7929], for which the “inhibition of outgrowth from intact cysts” value in data set [3] (3X EC90, 24 h treatment followed by washing and plating without compound) is “up to 50%”. Further, the “Plasma protein binding % (CD-1 mouse)” value in [4] turned out to be 99.6%. For the same compound, in data set [5] (formulation A (75% PEG300, 25% D5W), na = not detected), the “Plasma Cmax/D” value is given as 40.6 ± 10.4 ng/mL. For the same compound, the “Mouse B/P (time)” value in data set [5] (formulation A, 8h) is reported as 4.4 (8h). Further, in data set [5] (setting [19]), the “Brain AUClast/D” value turned out to be 807 ng·h/mL, the “Brain Cmax/D” value came to 179 ± 60.7 ng/mL and the “Plasma AUClast/D” value worked out at 220.9 ng·h/mL. In data set [6], the “MDCK-MDR1 Permeability A-B Papp” value was 0.28 10^−6cm/s and the “MDCK-MDR1 Permeability B-A Papp” value was 9.62 10^−6cm/s. This compound returned an SSII in data set [7] (THP-1 CC50 / EC50 TgME49) of 24. In addition, in data set [7] (read-out: THP-1 CC50, Table 2), the CC50 turned out to be 1.01 µM. For the same compound, the “Brain Homogenate binding %(CD-1 mouse)” value in [8] was 99.98%. In data set [9], the “Plasma protein binding % (human)” value was 99.56%. Moreover, the “fold elevation of bradyzoite EC50 compared to tachyzoite conditions” value in [10] (in vitro differentiated bradyzoites vs tachyzoites) is 3 to 5 fold. Moreover, the “Eh (hepatic extraction)” value in data set [11] (calculated with mouse liver blood flow of 90ml/min/kg, second value of cell) is 0.40. In addition, in [11] (mouse liver microsomes, first value of cell), the Microsomal stability mouse stood at 15.41 µL/min/mg. Moreover, the SI in data set [12] (HepG2 CC50 / EC50 TgME49) came out at 147. Besides, the cytotoxic concentration (CC50) in data set [12] (read-out: HepG2 CC50, Table 2) is 6.07 µM. In [13], the half-inhibitory concentration (IC50) stood at 0.54 µM. In data set [1] (Experiment 1, 10 mg/kg QD), the weight loss result is recorded as “little weight loss”. In addition, the Survivors in [1] (Experiment 1, 10 mg/kg QD p.o. 4-10 DPI) was 8. Moreover, the Culture positive in data set [1] (Experiment 1, 10 mg/kg QD, outgrowth in HFF culture) turned out to be 1. The compound further displayed a Plaque positive in [1] (Experiment 1, 10 mg/kg QD, plaquing assay after 14 days) of 1. The “EC50 of recovered parasites” value in data set [1] (Experiment 1, 10 mg/kg QD, EC50 determination using TgME49 expressing firefly luciferase) is recorded as “No change”. Also, the “mice harboring chronic infection (of 8)” value in data set [1] (Experiment 1, 10 mg/kg QD, brain homogenate outgrowth) was 1. The EC90 in data set [14] (read-out: Tg EC90, Table 3) is 0.134 ± 0.085 µM. The concentration giving a half-maximal response (EC50) in data set [14] (ME49 expressing firefly luciferase, Table 2) came to 0.041 µM. For the same compound, the EC90 in [14] (read-out: TgME49 EC90, ME49 expressing firefly luciferase, Table 2) worked out at 0.139 µM. The “TgL497I EC50/ Parental EC50 (FR)” value in data set [15] was 78.
On to `CCc1nc(N)nc(N)c1-c1ccc(Cl)cc1` [Pyrimethamine], for which, in [16], the “potency after 4 h treatment vs continuous treatment (in words)” value is “only effective when used for 72 h treatment”. In addition, the “inhibition of outgrowth of liberated bradyzoites (in words)” value in data set [17] is reported as “only active when used continuously”. Further, in data set [14] (Toxoplasma gondii), the EC50 came out at 0.33 µM. For the same compound, the 90% effect concentration (EC90) in [14] (setting [20]) was found to be 0.551 µM.
For `O=C1C(O)=C([C@H]2CC[C@H](c3ccc(Cl)cc3)CC2)C(=O)c2ccccc21` [Atovaquone], in data set [3] (3X EC90, 24 h treatment), the “activity on intact cysts (in words)” value is listed as “among the most effective compounds in this assay”. Besides, in data set [16], the “potency after 4 h treatment vs continuous treatment (in words)” value was “only effective when used for 72 h treatment”. Besides, in [17], the “inhibition of outgrowth of liberated bradyzoites (in words)” value is recorded as “only active when used continuously”. The concentration giving a half-maximal response (EC50) was found to be 1.59 µM in data set [10] (pH 8.2, read-out: Tg68 EC50 (Alkaline)); 0.052 µM in [10] (read-out: Tg68 EC50 (Glutamine)); 0.071 µM in [14] (Toxoplasma gondii). In addition, in data set [14] (setting [20]), the EC90 stood at 0.163 µM.

These data come from paper PMC12415985 (Journal of medicinal chemistry, 2025).
